Assay [1] has as its target T1, Angiotensin-converting enzyme (Rattus norvegicus) (UniProt P47820).
T1 sequence (whole entry): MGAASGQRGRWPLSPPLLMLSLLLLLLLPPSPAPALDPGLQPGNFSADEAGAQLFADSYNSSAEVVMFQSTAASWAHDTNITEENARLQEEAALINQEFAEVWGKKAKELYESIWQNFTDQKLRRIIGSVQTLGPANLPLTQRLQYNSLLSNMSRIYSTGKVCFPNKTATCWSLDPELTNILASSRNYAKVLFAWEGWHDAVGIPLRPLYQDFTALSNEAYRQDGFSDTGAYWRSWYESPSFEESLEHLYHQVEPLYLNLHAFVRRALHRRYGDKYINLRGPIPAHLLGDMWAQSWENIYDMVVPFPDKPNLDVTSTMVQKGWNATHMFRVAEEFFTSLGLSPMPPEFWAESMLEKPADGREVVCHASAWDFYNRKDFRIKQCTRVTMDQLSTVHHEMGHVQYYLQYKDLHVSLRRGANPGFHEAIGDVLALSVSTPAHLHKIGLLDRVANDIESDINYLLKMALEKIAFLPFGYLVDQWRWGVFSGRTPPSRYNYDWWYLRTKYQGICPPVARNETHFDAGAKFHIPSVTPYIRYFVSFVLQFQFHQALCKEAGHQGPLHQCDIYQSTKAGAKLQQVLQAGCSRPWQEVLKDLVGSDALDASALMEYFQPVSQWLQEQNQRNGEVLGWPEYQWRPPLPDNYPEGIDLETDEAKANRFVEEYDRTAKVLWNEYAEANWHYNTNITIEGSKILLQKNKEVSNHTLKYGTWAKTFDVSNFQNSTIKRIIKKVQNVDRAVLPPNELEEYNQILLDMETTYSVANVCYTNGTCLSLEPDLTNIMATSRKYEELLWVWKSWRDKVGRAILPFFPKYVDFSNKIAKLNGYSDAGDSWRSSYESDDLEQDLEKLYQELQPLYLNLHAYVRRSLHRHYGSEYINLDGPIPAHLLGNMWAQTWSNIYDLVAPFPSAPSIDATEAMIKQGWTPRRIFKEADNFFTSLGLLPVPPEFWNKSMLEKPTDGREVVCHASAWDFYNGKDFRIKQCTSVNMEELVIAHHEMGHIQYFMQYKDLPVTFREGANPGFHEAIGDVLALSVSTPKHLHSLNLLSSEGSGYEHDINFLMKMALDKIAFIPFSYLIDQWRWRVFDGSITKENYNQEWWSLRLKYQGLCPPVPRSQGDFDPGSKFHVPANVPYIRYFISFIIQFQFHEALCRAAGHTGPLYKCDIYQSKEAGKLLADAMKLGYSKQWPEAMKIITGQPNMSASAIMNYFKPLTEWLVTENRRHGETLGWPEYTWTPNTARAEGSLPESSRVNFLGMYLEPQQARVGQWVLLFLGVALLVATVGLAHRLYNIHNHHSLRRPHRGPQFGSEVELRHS
In words: Compound was tested for plasma inhibition of Angiotensin I converting enzyme activity in the conscious rat. Expressed as Inhibition of AI pressor response at 2 hr at a dose of 12 mg/kg po. Also on record: dose 12 mg/kg. The class given is organism-based. In outline: (§1)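 Male conscious normotensive Sprague-Dawley rats (275-390 g), given femoral arterial and venous catheters under methohexital sodium (75 mg/kg ip) anesthesia. Next day, pressor responses to three angiotensin-I challenges (300 ng/kg iv) recorded by direct arterial pressure. Compound then dosed orally, and AI challenge repeated at set times. Each post-dose response compared with the mean of the three baseline responses, giving % inhibition.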

Assay [2] addresses T1, Angiotensin-converting enzyme (Rattus norvegicus). Kind of assay: Compound was tested for plasma inhibition of Angiotensin I converting enzyme activity in the conscious rat. Expressed as Inhibition of AI pressor response at 6 hr at a dose of 12 mg/kg po. The assay is classed as organism-based. Set-up: dose 12 mg/kg. In outline: (§2)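 Male conscious normotensive Sprague-Dawley rats (275-390 g), prepared under methohexital sodium (75 mg/kg ip) with femoral arterial and venous catheters. The next day, pressor responses to three angiotensin-I challenges (300 ng/kg iv) were recorded. Compound was then given orally and angiotensin-I challenges were repeated at set times. Percent inhibition is relative to the mean of the three baseline responses.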

Assay [3] shares this target. Kind of assay: Compound was tested for plasma inhibition of Angiotensin I converting enzyme activity in the conscious rat. Expressed as Inhibition of AI pressor response at 1 hr at a dose of 12 mg/kg po. The class given is organism-based. Also on record: dose 12 mg/kg. The method, boiled down: as §1
For assay [4] the target is unchanged. Kind of assay: Compound was tested for plasma inhibition of Angiotensin I converting enzyme activity in the conscious rat. Expressed as Inhibition of AI pressor response at 4 hr at a dose of 12 mg/kg po. The assay is classed as organism-based. Set-up: dose 12 mg/kg. In outline: as §1
The target is the same in assay [5]. Kind of assay: Compound was tested for plasma inhibition of Angiotensin I converting enzyme activity in the conscious rat. Expressed as Inhibition of AI pressor response at 2 hr at a dose of 13.7 mg/kg po. The assay is classed as organism-based. Set-up: dose 13.7 mg/kg. The method, boiled down: as §1
The target is the same in assay [6]. In words: Compound was tested for plasma inhibition of Angiotensin I converting enzyme activity in the conscious rat. Expressed as Inhibition of AI pressor response at 1 hr at a dose of 13.7 mg/kg po. Also on record: dose 13.7 mg/kg. The class given is organism-based. The method, boiled down:
as §1

Assay [7] shares this target. Kind of assay: Compound was tested for plasma inhibition of Angiotensin I converting enzyme activity in the conscious rat. Expressed as Inhibition of AI pressor response at 4 hr at a dose of 13.7 mg/kg po. The assay is classed as organism-based. Also on record: dose 13.7 mg/kg. In outline: as §2
The target is the same in assay [8]. Kind of assay: Compound was tested for plasma inhibition of Angiotensin I converting enzyme activity in the conscious rat. Expressed as Inhibition of AI pressor response at 6 hr at a dose of 13.7 mg/kg po. The class given is organism-based. Set-up: dose 13.7 mg/kg. The method, boiled down: as §2
Assay [9] deals with Rattus norvegicus. Kind of assay: Plasma ANF Concentration in the Conscious Rat at a dose of 13.7(po)mg/kg at 0.5 h. The class given is functional. The method, boiled down:
(§3)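 Male Sprague-Dawley rats (275-390 g), catheterized in femoral artery and vein under ketamine (150 mg/kg)/acepromazine, tethered and recovered 24 h, studied conscious. Continuous iv rat ANF(99-126) infusion at 450 ng/kg/min for 5 h; baseline blood at 60 min, then oral dosing, sampling at 30-240 min.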

Assay [10] deals with Rattus norvegicus. In words: Plasma ANF Concentration in the Conscious Rat at a dose of 13.7(po)mg/kg at 1 h. The class given is functional. The method, boiled down: as §3
Assay [11] has as its system Rattus norvegicus. Kind of assay: Plasma ANF Concentration in the Conscious Rat at a dose of 13.7(po)mg/kg at 2 h. The class given is functional. The method, boiled down:
as §3

In assay [12] the test system is Rattus norvegicus. In words: Plasma ANF Concentration in the Conscious Rat at a dose of 13.7(po)mg/kg at 4 h. The class given is functional. In outline: as §3
In assay [13] the target is T1, Angiotensin-converting enzyme (Rattus norvegicus). In words: Compound was tested for plasma inhibition of Angiotensin I converting enzyme activity in the conscious rat. Expressed as Inhibition of AI pressor response at 1 hr at a dose of 13.2 mg/kg po. The class given is organism-based. Also on record: dose 13.2 mg/kg. The method, boiled down:
as §1

Assay [14] shares this target. In words: Compound was tested for plasma inhibition of Angiotensin I converting enzyme activity in the conscious rat. Expressed as Inhibition of AI pressor response at 4 hr at a dose of 13.2 mg/kg po. The assay is classed as organism-based. Set-up: dose 13.2 mg/kg. The method, boiled down: as §2
Assay [15] has the same target. Kind of assay: Compound was tested for plasma inhibition of Angiotensin I converting enzyme activity in the conscious rat. Expressed as Inhibition of AI pressor response at 2 hr at a dose of 13.2 mg/kg po. The assay is classed as organism-based. Also on record: dose 13.2 mg/kg. The method, boiled down: as §1
The target is the same in assay [16]. Kind of assay: Compound was tested for plasma inhibition of Angiotensin I converting enzyme activity in the conscious rat. Expressed as Inhibition of AI pressor response at 6 hr at a dose of 13.2 mg/kg po. The assay is classed as organism-based. Set-up: dose 13.2 mg/kg. In outline: as §2
Assay [17] relates to Rattus norvegicus. Kind of assay: Plasma ANF Concentration in the Conscious Rat at a dose of 13.2(po)mg/kg at 0.5 h. The assay is classed as functional. In outline: (§4)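 Male Sprague-Dawley rats (275-390 g) received femoral artery and vein catheters under ketamine (150 mg/kg)/acepromazine and recovered for 24 h, tethered, before study conscious. ratANF(99-126) was infused at 450 ng/kg/min iv for 5 h. Baseline blood was drawn at 60 min into the infusion, then compound was given po.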

Assay [18] deals with Rattus norvegicus. Kind of assay: Plasma ANF Concentration in the Conscious Rat at a dose of 13.2(po)mg/kg at 1 h. The assay is classed as functional. The method, boiled down: as §4
Assay [19] has as its system Rattus norvegicus. In words: Plasma ANF Concentration in the Conscious Rat at a dose of 13.2(po)mg/kg at 2 h. The assay is classed as functional. The method, boiled down:
as §4

Assay [20] has as its system Rattus norvegicus. Kind of assay: Plasma ANF Concentration in the Conscious Rat at a dose of 13.2(po)mg/kg at 4 h. The class given is functional. The method, boiled down: as §4
Assay [21] concerns the target T1, Angiotensin-converting enzyme (Rattus norvegicus). In words: Compound was tested for plasma inhibition of Angiotensin I converting enzyme activity in the conscious rat. Expressed as Inhibition of AI pressor response at 2 hr at a dose of 12.7 mg/kg po. The assay is classed as organism-based. Set-up: dose 12.7 mg/kg. In outline:
as §1

For assay [22] the target is unchanged. In words: Compound was tested for plasma inhibition of Angiotensin I converting enzyme activity in the conscious rat. Expressed as Inhibition of AI pressor response at 6 hr at a dose of 12.7 mg/kg po. Also on record: dose 12.7 mg/kg. The class given is organism-based. In outline:
as §2

For assay [23] the target is unchanged. Kind of assay: Compound was tested for plasma inhibition of Angiotensin I converting enzyme activity in the conscious rat. Expressed as Inhibition of AI pressor response at 1 hr at a dose of 12.7 mg/kg po. The assay is classed as organism-based. Set-up: dose 12.7 mg/kg. The method, boiled down:
as §1

Assay [24] has the same target. Kind of assay: Compound was tested for plasma inhibition of Angiotensin I converting enzyme activity in the conscious rat. Expressed as Inhibition of AI pressor response at 4 hr at a dose of 12.7 mg/kg po. The class given is organism-based. Also on record: dose 12.7 mg/kg. In outline:
as §1

Assay [25] deals with Rattus norvegicus. Kind of assay: Plasma ANF Concentration in the Conscious Rat at a dose of […]. The class given is functional. The conditions noted are these: in the assay text read “12.7(po)mg/kg” for “12.4(po)mg/kg”. In outline:
as §4

The test system of assay [26] is Rattus norvegicus. In words: Plasma ANF Concentration in the Conscious Rat at a dose of 12.7(po)mg/kg at 0.5 h. The class given is functional. The method, boiled down:
as §4

In assay [27] the test system is Rattus norvegicus. In words: Plasma ANF Concentration in the Conscious Rat at a dose of 12.7(po)mg/kg at 1 h. The assay is classed as functional. The method, boiled down:
as §4

Assay [28] has as its system Rattus norvegicus. In words: Plasma ANF Concentration in the Conscious Rat at a dose of 12.7(po)mg/kg at 4 h. The assay is classed as functional. The method, boiled down: as §4

Consider `C=CCOC(=O)[C@H](Cc1ccc(O)cc1)NC(=O)C1(NC(=O)[C@H](SC(C)=O)C(C)C)CCCC1`, for which the inhibition is 75% in [1], 59% in assay [2], 68% in [3] and 67% in [4].
For `CCN(CC)C(=O)COC(=O)[C@H](Cc1ccc(OC)cc1)NC(=O)C1(NC(=O)[C@H](SC(C)=O)C(C)C)CCCC1`, the inhibition in assay [5] worked out at 86%; in assay [6], 88%; in assay [7], 73%; in [8], 64%. Moreover, the Control in assay [9] is 159%; in assay [10], 187%; in [11], 215%; in [12] it was 264%.
Turning to `COc1ccc(C[C@H](NC(=O)C2(NC(=O)[C@H](SC(C)=O)C(C)C)CCCC2)C(=O)OCc2cccnc2)cc1`, the inhibition amounted to 99% in assay [13], 87% in assay [14], 97% in assay [15] and 63% in [16]. Moreover, the Control worked out at 223% in assay [17], 267% in [18], 260% in [19] and 332% in [20].
On to `CC(=O)S[C@@H](C(=O)NC1(C(=O)N[C@@H](Cc2ccc(O)cc2)C(=O)OCCC(C)C)CCCC1)C(C)C`, for which the inhibition in assay [21] was found to be 77%; in assay [22], 60%; in assay [23], 83%; in assay [24], 77%. The Control in [25] was determined as 236%; in [26], 178%; in [27] it was 235%; in assay [28], 251%.

As usually defined, the inhibition is the drop in the measured response relative to a control, in per cent. Low values mean a weak effect, high ones a strong effect.

Values taken from ChEMBL document CHEMBL1129264, “Mercaptoacyl dipeptides as orally active dual inhibitors of angiotensin-converting enzyme and neutral endopeptidase” (1996).
